Data: ChEMBL document CHEMBL3244394, “N7-Substituted 7-aminoactinomycin D analogues. Synthesis and biological properties” (J Med Chem, 1978)
≈ marks a conversion by molar mass, not a printed value. *1 amine or outer side, *2 acyl side, *3 side chain or, on linkers, in order; H or OH if unused. Where a SMILES comes first, the peptide text is derived from it. Bridges are numbered along the chain shown (N, C = ends). Roman numbers before positions name the chains, in order. [ ]: non-standard residue; d: D form. Actinocin(9to1) = Cc1c2oc3c(C)ccc(C(=O)[*:1])c3nc-2c(C(=O)[*:2])c(N)c1=O; NMeV = CN[C@H](C(=O)O)C(C)C; Sar = CNCC(=O)O

Key:
P388 [1] = test: Antitumor activity against mouse P388 cells allografted in BDF1 hybrid mouse assessed as increase of host life span at 200 ug/kg qd for 4 days; format: functional; details: P388, 96 h
Method in brief: (§1)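 P388 leukemia, 10⁶ cells, implanted ip in male BDF₁ mice, seven per group. Compounds given in saline once daily on four successive days starting 1 day after implantation (qd 1-4).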

[2] = Cytotoxicity against human CCRF-CEM cells; format: cell-based; details: read-out: ID50 (the source's name)
Method in brief: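 In vitro growth-inhibition assay on human lymphoblastic leukemia CCRF-CEM cells grown in suspension culture. The values are relative cytotoxicity.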

P388 [3] = test: Antitumor activity against mouse P388 cells allografted in BDF1 hybrid mouse assessed as increase of host life span at 500 ug/kg qd for 4 days; format: functional; details: P388, 96 h; method in brief: as §1
P388 [4] = test: Antitumor activity against mouse P388 cells allografted in BDF1 hybrid mouse assessed as increase of host life span at 75 ug/kg qd for 4 days; format: functional; details: P388, 96 h; method in brief: as §1
P388 [5] = test: Antitumor activity against mouse P388 cells allografted in BDF1 hybrid mouse assessed as increase of host life span at 150 ug/kg qd for 4 days; format: functional; details: P388, 96 h; method in brief: as §1
P388 [6] = test: Antitumor activity against mouse P388 cells allografted in BDF1 hybrid mouse assessed as increase of host life span at 800 ug/kg qd for 4 days; format: functional; details: P388, 96 h; method in brief: as §1
P388 [7] = test: Antitumor activity against mouse P388 cells allografted in BDF1 hybrid mouse assessed as increase of host life span at 225 ug/kg qd for 4 days; format: functional; details: P388, 96 h; method in brief: as §1
P388 [8] = test: Antitumor activity against mouse P388 cells allografted in BDF1 hybrid mouse assessed as increase of host life span at 450 ug/kg qd for 4 days; format: functional; details: P388, 96 h; method in brief: as §1
P388 [9] = test: Antitumor activity against mouse P388 cells allografted in BDF1 hybrid mouse assessed as increase of host life span at 1500 ug/kg qd for 4 days; format: functional; details: P388, 96 h; method in brief: as §1

Structure (SMILES) | CC50 [2] | further results
Cc1c2oc3c(C)c(NCc4ccco4)cc(C(=O)N[C@@H]4C(=O)N[C@H](C(C)C)C(=O)N5CCC[C@H]5C(=O)N(C)CC(=O)N(C)[C@@H](C(C)C)C(=O)O[C@@H]4C)c3nc-2c(C(=O)N[C@@H]2C(=O)N[C@H](C(C)C)C(=O)N3CCC[C@H]3C(=O)N(C)CC(=O)N(C)[C@@H](C(C)C)C(=O)O[C@@H]2C)c(N)c1=O | 0.26 µg/mL (≈ 0.193 µM) | ILS at 0.2 mg/kg (P388 [1]): 90%
Cc1c2oc3c(C)c(NCc4ccc(C(=O)O)cc4)cc(C(=O)N[C@@H]4C(=O)N[C@H](C(C)C)C(=O)N5CCC[C@H]5C(=O)N(C)CC(=O)N(C)[C@@H](C(C)C)C(=O)O[C@@H]4C)c3nc-2c(C(=O)N[C@@H]2C(=O)N[C@H](C(C)C)C(=O)N3CCC[C@H]3C(=O)N(C)CC(=O)N(C)[C@@H](C(C)C)C(=O)O[C@@H]2C)c(N)c1=O | 0.26 µg/mL (≈ 0.185 µM) | ILS at 0.5 mg/kg (P388 [3]): 123%
Cc1c2oc3c(C)c(NCc4ccc(C(F)(F)F)cc4)cc(C(=O)N[C@@H]4C(=O)N[C@H](C(C)C)C(=O)N5CCC[C@H]5C(=O)N(C)CC(=O)N(C)[C@@H](C(C)C)C(=O)O[C@@H]4C)c3nc-2c(C(=O)N[C@@H]2C(=O)N[C@H](C(C)C)C(=O)N3CCC[C@H]3C(=O)N(C)CC(=O)N(C)[C@@H](C(C)C)C(=O)O[C@@H]2C)c(N)c1=O | 0.26 µg/mL (≈ 0.182 µM) | ILS at 0.5 mg/kg (P388 [3]): 100%
Cc1c2oc3c(C)ccc(C(=O)N[C@@H]4C(=O)N[C@H](C(C)C)C(=O)N5CCC[C@H]5C(=O)N(C)CC(=O)N(C)[C@@H](C(C)C)C(=O)O[C@@H]4C)c3nc-2c(C(=O)N[C@@H]2C(=O)N[C@H](C(C)C)C(=O)N3CCC[C@H]3C(=O)N(C)CC(=O)N(C)[C@@H](C(C)C)C(=O)O[C@@H]2C)c(N)c1=O [DACTINOMYCIN] (I: T[dV]P[Sar][NMeV] / II: T[dV]P[Sar][NMeV]; ester I:1-I:C, II:1-II:C; linker I:N-II:N via Actinocin(9to1)) | 0.01 µg/mL (≈ 0.00797 µM) | ILS at 0.075 mg/kg (P388 [4]): 122%
Cc1c2oc3c(C)c(NCc4ccc[nH]4)cc(C(=O)N[C@@H]4C(=O)N[C@H](C(C)C)C(=O)N5CCC[C@H]5C(=O)N(C)CC(=O)N(C)[C@@H](C(C)C)C(=O)O[C@@H]4C)c3nc-2c(C(=O)N[C@@H]2C(=O)N[C@H](C(C)C)C(=O)N3CCC[C@H]3C(=O)N(C)CC(=O)N(C)[C@@H](C(C)C)C(=O)O[C@@H]2C)c(N)c1=O | 0.26 µg/mL (≈ 0.193 µM) | ILS at 0.2 mg/kg (P388 [1]): 90%
Cc1c2oc3c(C)c(NCc4ccc(Cl)c(Cl)c4)cc(C(=O)N[C@@H]4C(=O)N[C@H](C(C)C)C(=O)N5CCC[C@H]5C(=O)N(C)CC(=O)N(C)[C@@H](C(C)C)C(=O)O[C@@H]4C)c3nc-2c(C(=O)N[C@@H]2C(=O)N[C@H](C(C)C)C(=O)N3CCC[C@H]3C(=O)N(C)CC(=O)N(C)[C@@H](C(C)C)C(=O)O[C@@H]2C)c(N)c1=O | 0.22 µg/mL (≈ 0.154 µM) | ILS at 0.5 mg/kg (P388 [3]): 192%
Cc1c2oc3c(C)c(N)cc(C(=O)N[C@@H]4C(=O)N[C@H](C(C)C)C(=O)N5CCC[C@H]5C(=O)N(C)CC(=O)N(C)[C@@H](C(C)C)C(=O)O[C@@H]4C)c3nc-2c(C(=O)N[C@@H]2C(=O)N[C@H](C(C)C)C(=O)N3CCC[C@H]3C(=O)N(C)CC(=O)N(C)[C@@H](C(C)C)C(=O)O[C@@H]2C)c(N)c1=O | 0.085 µg/mL (≈ 0.0669 µM) | ILS at 0.15 mg/kg (P388 [5]): 164%
Cc1c2oc3c(C)c(NCc4ccccc4)cc(C(=O)N[C@@H]4C(=O)N[C@H](C(C)C)C(=O)N5CCC[C@H]5C(=O)N(C)CC(=O)N(C)[C@@H](C(C)C)C(=O)O[C@@H]4C)c3nc-2c(C(=O)N[C@@H]2C(=O)N[C@H](C(C)C)C(=O)N3CCC[C@H]3C(=O)N(C)CC(=O)N(C)[C@@H](C(C)C)C(=O)O[C@@H]2C)c(N)c1=O | 0.25 µg/mL (≈ 0.184 µM) | ILS at 0.8 mg/kg (P388 [6]): 108%
Cc1c2oc3c(C)c(NCc4cccc(Oc5ccccc5)c4)cc(C(=O)N[C@@H]4C(=O)N[C@H](C(C)C)C(=O)N5CCC[C@H]5C(=O)N(C)CC(=O)N(C)[C@@H](C(C)C)C(=O)O[C@@H]4C)c3nc-2c(C(=O)N[C@@H]2C(=O)N[C@H](C(C)C)C(=O)N3CCC[C@H]3C(=O)N(C)CC(=O)N(C)[C@@H](C(C)C)C(=O)O[C@@H]2C)c(N)c1=O | 0.28 µg/mL (≈ 0.193 µM) | ILS at 0.225 mg/kg (P388 [7]): 130%
Cc1c2oc3c(C)c(NCc4ccccn4)cc(C(=O)N[C@@H]4C(=O)N[C@H](C(C)C)C(=O)N5CCC[C@H]5C(=O)N(C)CC(=O)N(C)[C@@H](C(C)C)C(=O)O[C@@H]4C)c3nc-2c(C(=O)N[C@@H]2C(=O)N[C@H](C(C)C)C(=O)N3CCC[C@H]3C(=O)N(C)CC(=O)N(C)[C@@H](C(C)C)C(=O)O[C@@H]2C)c(N)c1=O | 0.26 µg/mL (≈ 0.191 µM) | ILS at 0.45 mg/kg (P388 [8]): 145%
CCCCCCCCNc1cc(C(=O)N[C@@H]2C(=O)N[C@H](C(C)C)C(=O)N3CCC[C@H]3C(=O)N(C)CC(=O)N(C)[C@@H](C(C)C)C(=O)O[C@@H]2C)c2nc3c(C(=O)N[C@@H]4C(=O)N[C@H](C(C)C)C(=O)N5CCC[C@H]5C(=O)N(C)CC(=O)N(C)[C@@H](C(C)C)C(=O)O[C@@H]4C)c(N)c(=O)c(C)c-3oc2c1C | 0.27 µg/mL (≈ 0.195 µM) | ILS at 1.5 mg/kg (P388 [9]): 73%
